Bioassay records deposited in PubChem BioAssay by several laboratories.
NR2E3 ag-1: activates human NR2E3 receptor | hit rate 0.35% among 360,000 | CHO-S Gal4-NCOR/VP16-NR2E3 two-hybrid, luciferase | AID 602229 | inhibition of corepressor binding, % at 3.98 µM | Q9Y5X4;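 active means inhibition above the mean of all tested compounds plus 3 SD, cut at about 70% in these data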;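 further: 0% = DMSO with NR2E3 transfected cells and 100% = cells lacking NR2E3 construct; higher means lower luciferase signal from less NR2E3 corepressor binding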
Target sequence (Q9Y5X4 whole entry, looked up, the tested form may be a part): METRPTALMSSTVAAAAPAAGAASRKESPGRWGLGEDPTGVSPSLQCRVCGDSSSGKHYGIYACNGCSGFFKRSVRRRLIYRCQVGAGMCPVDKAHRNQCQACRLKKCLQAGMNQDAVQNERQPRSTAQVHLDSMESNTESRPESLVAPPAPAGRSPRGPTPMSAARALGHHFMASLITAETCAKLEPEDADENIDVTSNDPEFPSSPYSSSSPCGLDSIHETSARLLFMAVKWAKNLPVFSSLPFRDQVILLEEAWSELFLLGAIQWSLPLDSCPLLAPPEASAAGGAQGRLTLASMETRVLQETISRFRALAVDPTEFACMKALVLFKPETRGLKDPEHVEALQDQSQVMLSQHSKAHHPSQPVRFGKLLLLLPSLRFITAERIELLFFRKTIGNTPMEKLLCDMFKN
V-ATPase pHluor: alters yeast V-ATPase proton transport | response, % at 10 µM | hit rate 0.37% among 350,000 | S. cerevisiae, pHLuorin cytosolic pH fluorescence; in the data active means response mostly above about 7.3%, no sharp cut-off; inactive means mostly below about 5.4%; further: actives read high
Env fusion inh: inhibitors of HIV Env-mediated cell fusion; HeLa-JRFL Env/CEM21 cell fusion, luciferase; inhibition, % at 12.3 µM; hit rate 1.1% among 360,000; AID 651610;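 active means mean replicate inhibition score of at least 50 and every replicate individually at or above 50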;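 further: 0% = plate neutral controls and 100% = maraviroc near 300 nM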
GAA850 FXN act: frataxin GAA850 promoter activation | HEK293 lucGAA850 FXN promoter luciferase reporter, 24 h; percent of 10 µM SAHA response | activation, % at 6 µM | hit rate 0.56% among 360,000 | AID 540364;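 active means activation above the average of all compounds screened plus 3 SD, cutoff fixed separately per campaign, cut at about 7.5% in these data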;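 further: 0% = DMSO wells and 100% = 10 µM SAHA wells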
GalR3 antagonist: antagonists of human GalR3 | inhibition, % at 3 µM | hit rate 0.44% among 360,000 | HEK293 GalR3-CNG cAMP membrane potential fluorescence; galR3 body fused to GalR1 C-terminus | AID 651719;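 active means inhibition above the screen-wide average plus 3 SD, cut at about 13% in these data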;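 further: forskolin and galanin both at EC90 stimulate the cells; cAMP rise reported by CNG channel membrane potential dye signal; 0% = forskolin plus galanin with DMSO and 100% = forskolin alone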
Target sequence (O60755 1-299 limits assumed): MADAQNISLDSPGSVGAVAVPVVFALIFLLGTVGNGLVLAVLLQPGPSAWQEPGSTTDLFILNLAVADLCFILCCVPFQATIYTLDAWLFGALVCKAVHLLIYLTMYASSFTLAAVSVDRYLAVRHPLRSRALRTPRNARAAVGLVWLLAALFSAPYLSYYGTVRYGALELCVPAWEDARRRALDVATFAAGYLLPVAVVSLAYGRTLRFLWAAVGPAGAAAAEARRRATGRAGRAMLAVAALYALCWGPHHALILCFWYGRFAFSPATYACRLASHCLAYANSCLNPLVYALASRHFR
NR2E3 ag-2: NR2E3 (human) agonism; GST-NR2E3/biotin-RetCOR TR-FRET, 1536-well; inhibition of corepressor binding, % at 4.78 µM; hit rate 0.12% among 320,000;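 active means percent inhibition above the cutoff of mean plus 3 SD of all tested compounds, set per screening campaign, cut at about 20% in these data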;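 further: 0% = DMSO wells and 100% = biotin wells as full block of FRET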
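Material: NR2E3–RetCOR corepressor complex / Incubation: Compound–protein incubation for 5 h at 4 °C / Dosing: compound at 4.8 µM, single dose / Detection: time-resolved FRET / Benchmarks: high control biotin, low control 0.6% DMSO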
VATPase regulator: modulates yeast V-ATPase proton transport; shares compounds with V-ATPase pHluor; S. cerevisiae pHLuorin cytosolic pH; response, % at 10 µM; hit rate 2% among 980; in the data active means response above about 24%;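 further: plate controls were vehicle wells for no effect and positive control wells for full effect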
The depositor's hits bear a star; / = no result shown; [ ] = another dose, or the depositor's remark. Hits are enriched below; roughly 2.2% of the tested compounds scored in any of these assays.

SMILES	NR2E3 ag-1	V-ATPase pHluor	Env fusion inh	GAA850 FXN act	GalR3 antagonist	NR2E3 ag-2	VATPase regulator
C=CCOc1ccc(CNn2c(C)n[nH]c2=S)cc1OC	-1.4	10.0*	/	1.6	-2.4	4.9	0.9
CC(=O)c1cccc(NS(=O)(=O)N2CCCCC2)c1	-3.1	16.5*	/	-0.7	-0.1	2.7	2.2
C[C@@H]1CN([C@@H](C)CO)C(=O)c2cc(N(C)C)ccc2O[C@@H]1CN(C)Cc1ccc(C(=O)O)cc1	/	/	2.2[16.7 µM]	/	/	/	/
O=C(NCCCN1CCCCCC1)c1ccc2c(Cl)c3c(nc2c1)CCCC3	4.7	-1.3	8.6	1.2	-3.3	-0.3	/
CC(C)c1ccc(NC(=O)/C(C#N)=C/c2ccncc2)cc1	-22.2	13.0*	-35.6	3.2	-4.2	0.6	17.2
CCCC#Cc1cnc2c(c1)C(=O)N([C@@H](C)CO)C[C@H](C)[C@@H](CN(C)C(=O)Cc1ccncc1)O2	/	/	21.8[16.7 µM]	/	/	/	/
CS(=O)(=O)Nc1ccc2c(c1)[C@@H]1C[C@H](CC(=O)NCc3ccccc3)O[C@@H](CO)[C@@H]1O2	/	/	4.0[16.7 µM]	/	/	/	/
Cc1ccc(CCNS(=O)(=O)c2cc3c(cc2C)n(C)c(=O)c(=O)n3C)cc1	7.3	10.1*	-2.4	1.3	-1.3	-0.9	1.9
CC(C)NC(=O)Nc1ccc2c(c1)C(=O)N([C@@H](C)CO)C[C@@H](C)[C@H](CN(C)C(=O)CCCN(C)C)OCCCC[C@@H](C)O2	/	/	-0.5[16.7 µM]	/	/	/	/
COC(=O)C[C@H]1C=C[C@@H](NC(=O)c2ccccc2)[C@H](CO)O1	/	/	-7.3[16.7 µM]	/	/	/	/
C[C@@H]1CCCCO[C@@H](CN(C)C(=O)Nc2ccc(F)cc2)[C@H](C)CN([C@H](C)CO)C(=O)c2cc(NC(=O)c3ccncc3)ccc2O1	/	/	-14.7[16.7 µM]	/	/	/	/
CCCC(=O)Nc1ccc2c(c1)C(=O)N(C)C[C@@H](OC)[C@H](C)CN(CCC(F)(F)F)[C@@H](C)CO2	/	/	7.3[16.7 µM]	/	/	/	/
CCOc1ncccc1C(=O)Nc1nc(C(C)(C)C)cs1	31.9	9.4*	-3.9	-0.9	-5.7	0.2	-0.2
CC1CCCC(NC(=S)Nc2cccc(S(=O)(=O)N(C)C)c2)C1C (stereo not drawn)	-9.6	8.2*	5.5	-0.8	6.3	4.2	5.4
COc1cccc(NC(=O)c2ccccc2-c2ccccc2)c1	-12.2	8.8*	-2.9	2.3	-5.9	3.0	-3.0
Cc1ccccc1-c1ccccc1CN1[C@@H](C(C)C)COCCS1(=O)=O	3.7	8.8*	0.7	-1.6	-1.1	/	1.6
COc1ccc(OC)c(C2=Nn3c(nnc3C3CCCCC3)SC2)c1	14.3	-3.1	-32.9	1.7	-2.5	1.3	/
O=c1c2c(-c3ccccc3)csc2ncn1/N=C/c1cccc([N+](=O)[O-])c1O	-4.5	81.8*	-1.3	2.9	-7.6	0.6	3.8
CNC[C@H]1OCCCC[C@@H](C)Oc2ccc(NC(=O)Cc3ccccc3)cc2C(=O)N([C@H](C)CO)C[C@H]1C	/	/	20.5[16.7 µM]	/	/	/	/
Cc1cccc(C)c1-n1nnnc1C(c1ccnc2ccccc12)N(CCC#N)Cc1ccccc1 (stereo not drawn)	-27.1	/	7.1	/	-9.2	/	/
COc1cc(CNC(C)(C)CO)ccc1OCC(=O)NC(C)(C)C	4.6	-3.2	-13.3	1.3	-4.4	-2.7	/
c1ccc(CSC2=NCCCN2)cc1	-12.9	2.4	-7.7	0.4	-4.5	-3.1	0.3
Cc1ccc(S(=O)(=O)N(C)C[C@@H]2Oc3c(NS(=O)(=O)c4ccc(F)cc4)cccc3C(=O)N([C@@H](C)CO)C[C@@H]2C)cc1	/	/	2.0[16.7 µM]	/	/	/	/
O=C(Oc1ccccc1Cl)c1ccccc1	26.3	12.7*	-139.8	-0.6	-2.6	/	4.1
CO[C@@H]1CN(C)C(=O)c2ccc(NC(=O)C3CC3)cc2OC[C@@H](C)N(Cc2cccc(F)c2)C[C@@H]1C	/	/	-13.0[16.7 µM]	/	/	/	/
SMILES	NR2E3 ag-1	V-ATPase pHluor	Env fusion inh	GAA850 FXN act	GalR3 antagonist	NR2E3 ag-2	VATPase regulator
CCCCCOc1ccc2oc(=O)c3c(c2c1)CCCN3C(=O)CN1CCCC(C(=O)OCC)C1 (stereo not drawn)	-14.0	12.9*	17.1	0.4	-4.4	-1.3	2.0
COc1ccc(Nc2ncnc3c2cnn3-c2ccccc2)cc1OC	-33.7	11.0*	-14.3	1.2	3.1	1.8	5.1
Cc1ccccc1S(=O)(=O)Cc1ccc(C(=O)NCCCN2CCN(C)CC2)o1	4.1	7.6*	-137.9	-0.1	-3.5	2.6	1.4
N#C[C@@H]1[C@H](c2ccc(C#CC3CCCC3)cc2)[C@@H](CO)N1S(=O)(=O)c1ccccc1	/	/	0.6[16.7 µM]	/	/	/	/
O=S1(=O)C=C(SCCN2CCCCC2)c2ccccc21	7.1	-2.4	/	-2.5	-3.8	1.0	2.7
O=C(O)CCN1C(=O)C2C3CC(C2C1=O)C1C(c2ccccc2)c2sc(=O)n(-c4ccccc4)c2SC31 (stereo not drawn)	23.7	9.2*	-0.8	1.0	-3.1	3.1	3.0
Cc1ccc(-c2nc(CS(=O)CC(=O)NCc3ccccc3)c(C)o2)cc1 (stereo not drawn)	23.9	-5.6	-1.6	-2.5	/	-0.2	/
Cc1[nH]c2ccccc2c1/C=N/Nc1nc(Nc2ccc(F)cc2)nc(N2CCOCC2)n1	3.4	-0.4	/	0.0	-0.5	0.2	/
COc1cc2c(=O)c(-c3ccc(O)cc3)coc2cc1OC1OC(CO)C(O)C(O)C1O (stereo not drawn)	-20.9	9.6*	-4.8	-1.0	10.7	0.6	4.5
Cc1ccc(-c2nnc(-n3ncc(C#N)c3N)c3ccccc23)cc1C	-12.1	9.9*	2.4	1.8	-5.2	-1.2	-4.7
COc1ccc(-c2ccc3c(c2)O[C@H](CN(C)C(C)=O)[C@@H](C)CN([C@H](C)CO)S3(=O)=O)cc1	/	/	-38.5[16.7 µM]	/	/	/	/
Oc1cccc(C=NNc2ccccn2)c1	-50.4	5.5	-38.0	0.6	0.5	/	/
COc1ccc(CC(=O)Nn2c(-c3ccccc3)nc3ccccc3c2=O)cc1	9.2	-2.7	-5.3	2.1	0.6	-2.1	/
O=C(Nc1cccc(C(F)(F)F)c1)c1cccnc1N1CCN(c2ccccc2)CC1	10.9	12.3*	33.7	0.9	-13.0	3.0	-2.3
O=C(Oc1c(CN2CCOCC2)cc(Cl)c2cccnc12)c1ccc(F)cc1	7.0	-3.2	17.8	-0.2	-3.6	2.4	/
COc1ccc(-c2c(C)n([O-])c3c([n+]2=O)CCCC3)cc1	-0.5	10.2*	-7.1	-3.5	-5.7	-0.2	7.9
O=[N+]([O-])c1ccc(C2CNC(c3ccccc3)O2)cc1 (stereo not drawn)	-8.6	7.1*	/	-1.8	-9.8	2.3	4.4
CCCNC(=O)N[C@@H]1CC[C@@H](CC(=O)NC2CCC2)O[C@H]1CO	/	/	-5.3[16.7 µM]	/	/	/	/
O=C(NCCc1c[nH]c2ccccc12)C1CCC(=O)N(CCc2cccc(F)c2)C1 (stereo not drawn)	7.1	11.1*	1.8	0.2	0.0	-1.6	-2.0
